Some results are limits rather than exact numbers.

What is called Vd/F is the volume of distribution divided by bioavailability.

The test system of data set [1] is T2DM patients. The conditions noted are these: T2DM patients with mean FPG 8–9 mmol/L (144–162 mg/dL); cited from earlier work.
Data set [2] relates to Japanese healthy subjects and patients with T2DM. Put plainly: PK/PD maximum effect. The class given is in vivo, human. In short, it runs like this:
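Emax model fitted in NONMEM (FOCE with interaction) to pooled healthy-subject and T2DM data from three studies. AUC24h came from noncompartmental analysis, and UGE24h was taken over matching intervals. Emax was modelled as dependent on FAC (FPG × GFR) up to a threshold of 18 000 and constant above it. There was no interindividual variability, and residual error was additive plus proportional. Covariates were added stepwise (P < .05) and removed backward (P < .001), and the model was bootstrapped.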

The nature of data set [3]: Population PK model. The class given is in vivo, human. The method in brief:
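The prior model was built from 534 plasma concentrations in 43 T2DM patients sampled serially after oral dosing. It was a 2-compartment model with first-order absorption (ADVAN4/TRANS4), log-normal interindividual variability and proportional residual error, fitted by FOCE with interaction. It served via $PRIOR to fit trough concentrations from four later studies. Covariates on CL/F were tested stepwise. Plasma drug was measured by LC–MS/MS (LLOQ 1 ng/mL).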

A short description of data set [4]: Simulation of steady-state AUC24h using post-hoc CL/F from the final PopPK model. Further details: species or system human. In short, it runs like this:
(§1)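 Steady state was simulated for 887 Japanese T2DM patients at 12.5, 25, 50 and 100 mg once daily. AUC24h came from individual post-hoc CL/F of the final PopPK model, and ΔUGE24h came from the final PK/PD model. The 50 mg regimen was also summarized by eGFR class (≥90, 60 to <90, 30 to <60 mL/min/1.73 m2). Results are given as median and 2.5th–97.5th percentiles.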

Data set [5] concerns Japanese patients with T2DM. Put plainly: Simulation of steady-state ΔUGE24h by the final PK/PD model. To be noted: 50 mg once daily. Further details: species or system human. In short, it runs like this:
as §1

For data set [6], the system named is Japanese healthy subjects and patients with T2DM. Kind of data set: Phase I and clinical pharmacology studies. The format is in vivo, human. The method in brief: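 Oral dosing in three studies. Healthy subjects received single fasted doses of 1–300 mg, or 20–100 mg daily after a standardized meal. T2DM patients received 50 or 100 mg daily for 14 days. A single 50 mg dose was given to T2DM patients grouped by eGFR. Urine was collected for 24 h predose and in postdose intervals, and UGE24h was calculated. Pooled data from 137 subjects were plotted against FPG and AUC24h.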

The conditions of data set [7]: cited from earlier work.
The conditions of data set [8]: cited from earlier work. This is another data set of the same source.
For data set [9] the following is noted: cited from earlier work. This is another data set of the same source.
Data set [10] has as its system Japanese healthy subjects and patients with T2DM. The conditions noted are these: phase I and clinical pharmacology studies; cited from earlier work.
Data set [11] deals with T2DM patients. To be noted: once daily 12.5, 25, 50 and 100 mg, 12 weeks; cited from earlier work.
Data set [12] deals with Japanese patients with T2DM. The conditions noted are these: once daily 50 mg for 16 weeks; cited from earlier work.
Data set [13] deals with T2DM patients with moderate renal impairment. To be noted: cited from earlier work.

For the compound `OC[C@H]1O[C@@H](c2ccc(Cl)c(Cc3ccc(O[C@H]4CCOC4)cc3)c2)[C@H](O)[C@@H](O)[C@@H]1O` [empagliflozin], in data set [1], the Emax is listed as 120 g/24 h.

`OC[C@H]1O[C@@H](c2ccc(F)c(Cc3cc4ccccc4s3)c2)[C@H](O)[C@@H](O)[C@@H]1O` [ipragliflozin]: in data set [2] (above 50 mg daily dose, suggested by PK/PD model), the “glucose excretion effect versus dose” value is “almost reaches the maximum level”. For the same compound, in data set [2] (population mean, constant above FAC threshold), the “Emax of ΔUGE24h: FAC > 18 000” value is on record as 107 g/24 h. Further, in data set [2] (population mean, reference FPG 100 mg/dL and GFR 90 mL/min), the “Emax of ΔUGE24h: FAC ≤ 18 000” value came to 72.3 g/24 h. In addition, the “Interindividual variability of CL/F” value in data set [3] (base model, before covariates) is on record as 26.8%. The “Interindividual variability ω^2: CL” value in data set [3] (final PopPK model) was 0.0533. Also, the Vd/F in [3] (human, plasma, oral) stood at 39.4 L. Moreover, in data set [3] (population mean, T2DM patients), the “first order absorption rate constant Ka” value worked out at 6.38 h⁻¹ and the “oral clearance CL/F” value came to 9.47 L/h. The “higher exposure in moderate renal impairment patients with T2DM” value in data set [4] (descriptive comparison of assessed AUC and simulation by final PopPK model) is given as “about 20%”. In data set [4] (final PopPK model), the “change in exposure caused by covariates other than GFR (BSA, TPRO, TBIL)” value is given as not above 10%. Besides, the “increase in AUC24h, moderate renal impairment compared to normal renal function” value in data set [4] (simulation, 50 mg once daily, T2DM patients) is 1.17 fold. In data set [5], the “change in ΔUGE24h, moderate renal impairment compared to normal renal function” value is listed as 0.76 fold. In addition, in [6] (1 and 3 mg single dose, healthy subjects, Study A), the “effects on UGE at low doses” value is reported as “no significant effects”. Moreover, the “UGE after single and multiple doses” value in data set [6] (healthy subjects and T2DM patients, exploratory assessment) is listed as “dose‐dependent increase”. Besides, in data set [7], the oral bioavailability is recorded as more than 90%. Moreover, in [8], the “protein binding ex vivo” value was ~ 96%. For the same compound, in [9], the “urinary excretion ratio of unchanged ipragliflozin” value is given as “approximately 1%”. In addition, in [10], the exposure versus dose entry is on record as “increase dose‐dependently”, the tolerability entry was “consistently well tolerated” and the “urinary glucose excretion (UGE) versus dose” value is given as “increase dose‐dependently”. For the same compound, the “fasting plasma glucose (FPG) and HbA1c levels” value in [11] is reported as “dose‐dependent decreases”. In data set [12], the “decreasing FPG and HbA1c levels versus placebo” value is reported as “superior to a placebo”; the tolerability result is on record as “well tolerated”. Further, in data set [13], the antidiabetic effect result is reported as “weaker antidiabetic effect”.

Source of the values: publication PMC6624389 (British Journal of Clinical Pharmacology, 2019).
